ChEMBL document CHEMBL4387722

Columns and labels:
[1] = biological target: T1, Tyrosine-protein phosphatase non-receptor type 2 (Homo sapiens, UniProt P17706); test: Inhibition of human PTPN2 expressed in Escherichia coli Rosetta 2 (DE3) using pNPP as substrate after 45 mins by spectrophotometric method
T1 sequence (P17706 whole entry): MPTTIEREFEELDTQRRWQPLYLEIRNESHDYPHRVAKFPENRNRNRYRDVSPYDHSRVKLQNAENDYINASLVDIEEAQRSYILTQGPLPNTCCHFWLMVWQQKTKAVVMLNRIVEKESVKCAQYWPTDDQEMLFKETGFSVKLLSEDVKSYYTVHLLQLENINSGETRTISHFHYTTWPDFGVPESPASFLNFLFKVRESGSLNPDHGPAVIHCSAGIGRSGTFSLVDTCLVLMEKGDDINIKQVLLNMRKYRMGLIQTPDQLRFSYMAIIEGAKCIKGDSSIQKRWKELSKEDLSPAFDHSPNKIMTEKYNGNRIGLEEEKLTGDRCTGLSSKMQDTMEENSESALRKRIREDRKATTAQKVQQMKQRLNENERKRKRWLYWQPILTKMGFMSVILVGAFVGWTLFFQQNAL

[2] = tested on: Mycobacterium tuberculosis; test: Antitubercular activity against Mycobacterium tuberculosis H37Rv after 5 days at 200 uM relative to control; format: functional; conditions: 120 h
How it was run: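 M. tuberculosis grown in liquid culture with compound at a fixed 200 μM for 5 days. Growth inhibition expressed as percent of control.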

[3] = biological target: T2, Tyrosine-protein phosphatase non-receptor type 5 (Homo sapiens, UniProt P54829); test: Inhibition of human PTPN5 expressed in Escherichia coli Rosetta 2 (DE3) using pNPP as substrate after 45 mins by spectrophotometric method
T2 sequence (P54829 whole entry): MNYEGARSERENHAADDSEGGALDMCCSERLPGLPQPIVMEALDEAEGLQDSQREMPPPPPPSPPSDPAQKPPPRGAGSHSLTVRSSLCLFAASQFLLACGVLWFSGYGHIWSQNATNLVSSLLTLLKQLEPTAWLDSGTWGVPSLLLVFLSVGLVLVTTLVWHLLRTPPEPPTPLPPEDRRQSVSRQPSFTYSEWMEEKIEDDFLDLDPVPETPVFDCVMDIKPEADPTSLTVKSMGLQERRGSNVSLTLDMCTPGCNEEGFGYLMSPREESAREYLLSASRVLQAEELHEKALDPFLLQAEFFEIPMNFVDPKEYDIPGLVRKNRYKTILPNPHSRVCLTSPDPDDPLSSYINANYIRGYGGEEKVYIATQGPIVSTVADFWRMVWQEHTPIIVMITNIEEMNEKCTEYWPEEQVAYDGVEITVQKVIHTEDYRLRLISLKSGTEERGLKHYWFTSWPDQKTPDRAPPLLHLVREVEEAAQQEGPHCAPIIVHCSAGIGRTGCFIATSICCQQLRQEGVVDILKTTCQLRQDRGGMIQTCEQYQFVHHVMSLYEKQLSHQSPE

[4] = biological target: T3, Tyrosine-protein phosphatase non-receptor type 1 (Homo sapiens, UniProt P18031); test: Inhibition of human PTPN1 expressed in Escherichia coli Rosetta 2 (DE3) using pNPP as substrate after 45 mins by spectrophotometric method
T3 sequence (P18031 whole entry): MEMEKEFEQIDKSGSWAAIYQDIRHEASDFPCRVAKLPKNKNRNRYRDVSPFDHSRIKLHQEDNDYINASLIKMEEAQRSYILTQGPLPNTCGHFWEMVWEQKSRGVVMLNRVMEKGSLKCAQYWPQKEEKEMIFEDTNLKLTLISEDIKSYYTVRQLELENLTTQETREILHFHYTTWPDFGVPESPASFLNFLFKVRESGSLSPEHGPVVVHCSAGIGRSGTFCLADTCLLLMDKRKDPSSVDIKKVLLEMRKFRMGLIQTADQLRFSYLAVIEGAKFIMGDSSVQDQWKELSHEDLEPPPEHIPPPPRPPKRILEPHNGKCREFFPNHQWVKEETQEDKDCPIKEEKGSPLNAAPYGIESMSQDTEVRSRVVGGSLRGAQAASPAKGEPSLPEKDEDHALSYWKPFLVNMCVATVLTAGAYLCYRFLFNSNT

[5] = biological target: T4, Phosphotyrosine protein phosphatase (Mycobacterium tuberculosis, UniProt A0A045ISB3); test: Inhibition of Mycobacterium tuberculosis His-tagged PtpB expressed in Escherichia coli Rosetta 2 (DE3) using pNPP as substrate after 30 mins by spectrophotometric method
T4 sequence (A0A045ISB3 whole entry): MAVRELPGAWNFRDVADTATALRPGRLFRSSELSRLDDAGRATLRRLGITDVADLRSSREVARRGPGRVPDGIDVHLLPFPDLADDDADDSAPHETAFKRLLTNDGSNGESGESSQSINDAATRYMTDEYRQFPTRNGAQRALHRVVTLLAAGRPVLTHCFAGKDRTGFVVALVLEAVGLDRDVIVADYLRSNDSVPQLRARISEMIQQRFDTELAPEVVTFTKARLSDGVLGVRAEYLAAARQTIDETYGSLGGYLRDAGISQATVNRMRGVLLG

## O=S(=O)(Nc1ccc(-c2nc3cc(NS(=O)(=O)c4cccc(C(F)(F)F)c4)ccc3o2)cc1)c1cccc(C(F)(F)F)c1
[1]
  IC50: 12 µM
[2]
  inhibition at 200 µM: 0%
[3]
  IC50: 16 µM
[4]
  IC50: 12 µM
[5]
  IC50: 2.9 µM

## O=S(=O)(Nc1ccc2oc(-c3ccc(NS(=O)(=O)c4ccc(Cl)s4)cc3)nc2c1)c1ccc(Cl)c(C(F)(F)F)c1
[1]
  IC50: 14 µM
[2]
  inhibition at 200 µM: 0%
[3]
  IC50: 11 µM
[4]
  IC50: 7.6 µM
[5]
  IC50: 3.8 µM

## O=S(=O)(Nc1ccc(-c2nc3cc(NS(=O)(=O)c4ccc(Cl)s4)ccc3o2)cc1)c1ccc(Cl)c(C(F)(F)F)c1
[1]
  IC50: 13 µM
[2]
  inhibition at 200 µM: 0%
[3]
  IC50: 12 µM
[4]
  IC50: 7.6 µM
[5]
  IC50: 2 µM

## COC(=O)c1ccc(S(=O)(=O)Nc2ccc(-c3nc4cc(NS(=O)(=O)c5ccc(C(=O)OC)cc5)ccc4o3)cc2)cc1
[1]
  IC50: 17 µM
[2]
  inhibition at 200 µM: 0%
[3]
  IC50: 22 µM
[4]
  IC50: 11 µM
[5]
  IC50: 11 µM

## O=C(O)c1ccc(S(=O)(=O)Nc2ccc(-c3nc4cc(NS(=O)(=O)c5ccc(C(=O)O)cc5)ccc4o3)cc2)cc1
[1]
  IC50: > 100 µM
[2]
  inhibition at 200 µM: 10%
[3]
  IC50: > 100 µM
[4]
  IC50: > 100 µM
[5]
  IC50: 12 µM

## O=C(O)c1ccccc1S(=O)(=O)Nc1ccc(-c2nc3cc(NS(=O)(=O)c4ccccc4C(=O)O)ccc3o2)cc1
[1]
  IC50: > 100 µM
[2]
  inhibition at 200 µM: 22%
[3]
  IC50: > 100 µM
[4]
  IC50: > 100 µM
[5]
  IC50: 4.2 µM

## O=S(=O)(Nc1ccc(-c2nc3cc(NS(=O)(=O)c4cccc(Cl)c4)ccc3o2)cc1)c1cccc(Cl)c1
[1]
  IC50: 17 µM
[2]
  inhibition at 200 µM: 0%
[3]
  IC50: 13 µM
[4]
  IC50: 16 µM
[5]
  IC50: 2.3 µM

## O=c1ccc2cc(S(=O)(=O)Nc3ccc(-c4nc5cc(NS(=O)(=O)c6ccc7oc(=O)ccc7c6)ccc5o4)cc3)ccc2o1
[1]
  IC50: 9.1 µM
[2]
  inhibition at 200 µM: 23%
[3]
  IC50: 17 µM
[4]
  IC50: 6.3 µM
[5]
  IC50: 8.7 µM

## O=[N+]([O-])c1cc(S(=O)(=O)Nc2ccc(-c3nc4cc(NS(=O)(=O)c5ccc(Cl)s5)ccc4o3)cc2)ccc1Cl
[1]
  IC50: 18 µM
[2]
  inhibition at 200 µM: 29%
[3]
  IC50: 15 µM
[4]
  IC50: 8 µM
[5]
  IC50: 4 µM

## C=Cc1ccc(S(=O)(=O)Nc2ccc(-c3nc4cc(NS(=O)(=O)c5ccc(Cl)s5)ccc4o3)cc2)cc1
[1]
  IC50: 14 µM
[2]
  inhibition at 200 µM: 14%
[3]
  IC50: 13 µM
[4]
  IC50: 10 µM
[5]
  IC50: 5 µM

## O=[N+]([O-])c1cccc(S(=O)(=O)Nc2ccc(-c3nc4cc(NS(=O)(=O)c5cccc([N+](=O)[O-])c5)ccc4o3)cc2)c1
[1]
  IC50: 29 µM
[2]
  inhibition at 200 µM: 0%
[3]
  IC50: 24 µM
[4]
  IC50: 14 µM
[5]
  IC50: 9.1 µM

## O=S(=O)(Nc1ccc2oc(-c3ccc(NS(=O)(=O)c4ccc(Cl)s4)cc3)nc2c1)c1ccc(Cl)c(Cl)c1
[1]
  IC50: 13 µM
[2]
  inhibition at 200 µM: 0%
[3]
  IC50: 11 µM
[4]
  IC50: 7.6 µM
[5]
  IC50: 3.3 µM

## O=S(=O)(Nc1ccc(-c2nc3cc(NS(=O)(=O)c4ccc(Br)cc4)ccc3o2)cc1)c1ccc(Br)cc1
[1]
  IC50: 18 µM
[2]
  inhibition at 200 µM: 0%
[3]
  IC50: 11 µM
[4]
  IC50: 11 µM
[5]
  IC50: 3.6 µM

## O=[N+]([O-])c1cc(S(=O)(=O)Nc2ccc3oc(-c4ccc(NS(=O)(=O)c5ccc(Cl)s5)cc4)nc3c2)ccc1Cl
[1]
  IC50: 8.9 µM
[2]
  inhibition at 200 µM: 1%
[3]
  IC50: 8.4 µM
[4]
  IC50: 9.4 µM
[5]
  IC50: 4.6 µM

## O=S(=O)(Nc1ccc(-c2nc3cc(NS(=O)(=O)c4ccccc4Cl)ccc3o2)cc1)c1ccccc1Cl
[1]
  IC50: 22 µM
[2]
  inhibition at 200 µM: 0%
[3]
  IC50: 17 µM
[4]
  IC50: 16 µM
[5]
  IC50: 6.4 µM

## O=c1ccc2cc(S(=O)(=O)Nc3ccc(-c4nc5cc(NS(=O)(=O)c6ccc(Cl)s6)ccc5o4)cc3)ccc2o1
[1]
  IC50: 17 µM
[2]
  inhibition at 200 µM: 0%
[3]
  IC50: 15 µM
[4]
  IC50: 8.4 µM
[5]
  IC50: 5.5 µM

## O=S(=O)(Nc1ccc(-c2nc3cc(NS(=O)(=O)c4cccc5nonc45)ccc3o2)cc1)c1ccc(Cl)s1
[1]
  IC50: 25 µM
[2]
  inhibition at 200 µM: 14%
[3]
  IC50: 19 µM
[4]
  IC50: 16 µM
[5]
  IC50: 8.6 µM

## O=S(=O)(Nc1ccc(-c2nc3cc(NS(=O)(=O)c4ccc(Cl)s4)ccc3o2)cc1)c1ccccc1
[1]
  IC50: 29 µM
[2]
  inhibition at 200 µM: 41%
[3]
  IC50: 17 µM
[4]
  IC50: 19 µM
[5]
  IC50: 6.7 µM

## O=S(=O)(Nc1ccc(-c2nc3cc(NS(=O)(=O)c4ccccc4C(F)(F)F)ccc3o2)cc1)c1ccccc1C(F)(F)F
[1]
  IC50: 22 µM
[2]
  inhibition at 200 µM: 35%
[3]
  IC50: 15 µM
[4]
  IC50: 14 µM
[5]
  IC50: 8.1 µM

## O=S(=O)(Nc1ccc(-c2nc3cc(NS(=O)(=O)c4ccc(Cl)s4)ccc3o2)cc1)c1ccc2ccccc2c1
[1]
  IC50: 13 µM
[2]
  inhibition at 200 µM: 0%
[3]
  IC50: 11 µM
[4]
  IC50: 6.9 µM
[5]
  IC50: 3.9 µM

## CCc1ccc(S(=O)(=O)Nc2ccc3oc(-c4ccc(NS(=O)(=O)c5ccc(Cl)s5)cc4)nc3c2)cc1
[1]
  IC50: 15 µM
[2]
  inhibition at 200 µM: 0%
[3]
  IC50: 15 µM
[4]
  IC50: 11 µM
[5]
  IC50: 7.1 µM

## O=S(=O)(Nc1ccc(-c2nc3cc(NS(=O)(=O)c4cccc(Br)c4)ccc3o2)cc1)c1cccc(Br)c1
[1]
  IC50: 11 µM
[2]
  inhibition at 200 µM: 17%
[3]
  IC50: 11 µM
[4]
  IC50: 14 µM
[5]
  IC50: 0.79 µM

## COc1ccc(S(=O)(=O)Nc2ccc(-c3nc4cc(NS(=O)(=O)c5ccc(OC)cc5)ccc4o3)cc2)cc1
[1]
  IC50: 16 µM
[2]
  inhibition at 200 µM: 0%
[3]
  IC50: 15 µM
[4]
  IC50: 14 µM
[5]
  IC50: 12 µM

## O=S(=O)(Nc1ccc2oc(-c3ccc(NS(=O)(=O)c4ccc(Cl)s4)cc3)nc2c1)c1ccc2ccccc2c1
[1]
  IC50: 7.4 µM
[2]
  inhibition at 200 µM: 0%
[3]
  IC50: 7.7 µM
[4]
  IC50: 7.9 µM
[5]
  IC50: 5.4 µM

## O=S(=O)(Nc1ccc(-c2nc3cc(NS(=O)(=O)c4ccc(C(F)(F)F)cc4)ccc3o2)cc1)c1ccc(C(F)(F)F)cc1
[1]
  IC50: 13 µM
[2]
  inhibition at 200 µM: 0%
[3]
  IC50: 7.9 µM
[4]
  IC50: 6.4 µM
[5]
  IC50: 2.8 µM

## O=S(=O)(Nc1ccc2oc(-c3ccc(NS(=O)(=O)c4ccc(Cl)s4)cc3)nc2c1)c1ccc(F)c(C(F)(F)F)c1
[1]
  IC50: 20 µM
[2]
  inhibition at 200 µM: 0%
[3]
  IC50: 14 µM
[4]
  IC50: 11 µM
[5]
  IC50: 5.7 µM

## O=S(=O)(Nc1ccc(-c2nc3cc(NS(=O)(=O)c4cccc5nsnc45)ccc3o2)cc1)c1cccc2nsnc12
[1]
  IC50: 17 µM
[2]
  inhibition at 200 µM: 0%
[3]
  IC50: 17 µM
[4]
  IC50: 10 µM
[5]
  IC50: 7 µM

## O=S(=O)(Nc1ccc(-c2nc3cc(NS(=O)(=O)c4ccc(Cl)s4)ccc3o2)cc1)c1ccc(F)c(C(F)(F)F)c1
[1]
  IC50: 8.5 µM
[2]
  inhibition at 200 µM: 0%
[3]
  IC50: 14 µM
[4]
  IC50: 8.6 µM
[5]
  IC50: 6.8 µM

## COc1ccccc1S(=O)(=O)Nc1ccc(-c2nc3cc(NS(=O)(=O)c4ccccc4OC)ccc3o2)cc1
[1]
  IC50: 21 µM
[2]
  inhibition at 200 µM: 12%
[3]
  IC50: 19 µM
[4]
  IC50: 12 µM
[5]
  IC50: 8.7 µM
